Kd and IC50 data for one compound are collected here from paper PMC9236207 (ACS Pharmacology & Translational Science, 2022).

The target in test [1] is T1, ACE2 (Homo sapiens, UniProt Q9BYF1). The experiment in a line: ACE2 binding by microscale thermophoresis. In short, it runs like this:
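Seven-point twofold compound dilution series. MST at 45% excitation and medium MST power. Kd (± standard error) fitted from the change in normalized fluorescence. A poly-His peptide counterscreen was run under identical conditions.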

The target of test [2] is T1, ACE2. The experiment in a line: ACE2 enzymatic assay. Format: biochemical. The gist of the method:
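Fluorometric assay with His-tagged ACE2 extracellular domain at 0.2 nM final in PBS pH 7.4, 0.01% Tween-20, preincubated with compound for 15 min at RT. Then MCA-Ala-Pro-Lys(Dnp)-OH substrate was added (60 μM stock). Fluorescence read at 340/440 nm at 0 and 15 min, RT.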

T1 sequence (Q9BYF1 18-740): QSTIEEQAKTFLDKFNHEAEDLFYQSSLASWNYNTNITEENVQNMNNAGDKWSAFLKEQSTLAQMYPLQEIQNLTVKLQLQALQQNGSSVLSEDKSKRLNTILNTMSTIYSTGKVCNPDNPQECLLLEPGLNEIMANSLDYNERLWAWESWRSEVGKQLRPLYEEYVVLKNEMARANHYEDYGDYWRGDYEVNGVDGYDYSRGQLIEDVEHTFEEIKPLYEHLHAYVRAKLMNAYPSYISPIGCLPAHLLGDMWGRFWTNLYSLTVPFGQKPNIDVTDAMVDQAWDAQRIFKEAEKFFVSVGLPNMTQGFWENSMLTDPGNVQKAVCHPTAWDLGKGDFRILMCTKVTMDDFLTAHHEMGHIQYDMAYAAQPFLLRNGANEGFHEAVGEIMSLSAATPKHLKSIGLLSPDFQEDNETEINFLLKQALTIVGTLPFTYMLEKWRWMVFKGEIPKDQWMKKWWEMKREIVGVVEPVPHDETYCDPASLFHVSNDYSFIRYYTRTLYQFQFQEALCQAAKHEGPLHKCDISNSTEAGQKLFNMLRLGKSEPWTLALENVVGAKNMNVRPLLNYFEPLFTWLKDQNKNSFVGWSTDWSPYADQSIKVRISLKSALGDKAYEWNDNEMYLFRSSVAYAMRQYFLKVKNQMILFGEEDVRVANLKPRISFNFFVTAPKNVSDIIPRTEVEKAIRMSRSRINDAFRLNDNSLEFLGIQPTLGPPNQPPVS

As for `CC(C)C[C@H](N[C@@H](Cc1cncn1Cc1cc(Cl)cc(Cl)c1)C(=O)O)C(=O)O` [MLN-4760], at ACE2 [1], the dissociation constant Kd came to 702 nM. This compound also displayed an IC50 at ACE2 [2] of 1.5 nM.

In general, Kd refers to a measure of binding affinity in units of concentration. Higher therefore signals lower affinity. A word on the IC50: it is the concentration needed to halve the response being measured. Low values mean inhibition by little substance, high ones a need for much substance.
